As usually defined, the IC50 is the midpoint of a concentration-inhibition curve. A low value points to greater potency.

Where a name gives a salt, the structure may show the parent alone.

The first experiment in a line: Binding affinity against sigma receptor from guinea pig brain (minus cerebellum) homogenates, using the novel [3H]-(+/-)-4 as radioligand.
For `CCN(CC)C1Cc2ccccc2C(c2ccccc2)C1` (trans isomer), the IC50 is 4.5 nM. This lies in the single-digit nanomolar range.

The compound `CN(C)[C@H]1CCc2ccccc2[C@H]1c1ccccc1` [Dimethyl-(1-phenyl-1,2,3,4-tetrahydro-naphthalen-2-yl)-amine] yielded an IC50 of 2760 nM.

`C=CCNC1Cc2ccccc2C(c2ccccc2)C1` (stereo not drawn) [trans-Allyl-(4-phenyl-1,2,3,4-tetrahydro-naphthalen-2-yl)-amine; hydrochloride] had an IC50 of 117 nM.

Compound `C=CCN(CC=C)C1Cc2ccccc2C(c2ccccc2)C1` (stereo not drawn) [trans-Diallyl-(4-phenyl-1,2,3,4-tetrahydro-naphthalen-2-yl)-amine; hydrochloride] came in with an IC50 of 27 nM.

The next experiment is described as follows: Binding affinity against sigma receptor from guinea pig brain (minus cerebellum) homogenates, using [3H]ditolylguanidine (DTG) as radioligand. The procedure, abridged:
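Competition binding with whole guinea pig brain (minus cerebellum) homogenates in 10 mM Tris-HCl without added cations. Nonspecific binding was defined by 10 μM haloperidol. Concentrations were tested in duplicate, with three replications. IC50 values came from curve fitting.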
The compound `CCN(CC)C1Cc2ccccc2C(c2ccccc2)C1` (trans isomer) showed a half-maximal inhibitory concentration (IC50) of 207 nM. That is a sub-micromolar value.

Take `CN(C)[C@H]1CCc2ccccc2[C@H]1c1ccccc1` [Dimethyl-(1-phenyl-1,2,3,4-tetrahydro-naphthalen-2-yl)-amine]: the IC50 is 3340 nM.

On to `CN(C)C1Cc2ccccc2C(c2ccccc2)C1` (stereo not drawn) [cis-Dimethyl-(4-phenyl-1,2,3,4-tetrahydro-naphthalen-2-yl)-amine; hydrochloride], for which the IC50 was determined as 960 nM. This IC50 is about 3.5-fold lower than that of the compound before.

`NC1Cc2ccccc2C(c2ccccc2)C1` (stereo not drawn) [trans-4-Phenyl-1,2,3,4-tetrahydro-naphthalen-2-ylamine; hydrochloride] returned an IC50 above 10000 nM.

In turn, `C=CCN(C)C1Cc2ccccc2C(c2ccccc2)C1` (stereo not drawn) [trans-Allyl-methyl-(4-phenyl-1,2,3,4-tetrahydro-naphthalen-2-yl)-amine; hydrochloride] registered an IC50 of 1550 nM.

Regarding `C=CCN(CC=C)C1Cc2ccccc2C(c2ccccc2)C1` (stereo not drawn) [trans-Diallyl-(4-phenyl-1,2,3,4-tetrahydro-naphthalen-2-yl)-amine; hydrochloride], the IC50 worked out at 538 nM.
